This passage reports cytotoxicity results from ChEMBL document CHEMBL4513216, “Probing the Open Global Health Chemical Diversity Library for Multistage-Active Starting Points for Next-Generation Antimalarials” (ACS Infect Dis, 2020).

The data set is described as follows: Toxicity liver stage against HepG2, at 10uM. The format is cell-based. More on the design: test concentration 10 uM, cell line HepG2-A16-CD81EGFP. To be noted: human, HepG2-A16-CD81EGFP cells; read-out: INHIBITION
A digest of the protocol:
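Uninfected HepG2-A16-CD81EGFP cells, 3 × 10^3 per well, 1536-well, plated on prespotted compound at 10 μM final, parasite-free screening media added to match infected plates; puromycin 10 μM positive, DMSO 0.5% negative; run in parallel with 48 h PbLuc assay at 37 °C, 5% CO2; viability by CellTiter-Glo luminescence, normalized to controls.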
As to `O=c1ccc2c(n1Cc1cccnc1)CCN(C1CCOC1)CC2` (stereo unspecified), the cytotoxicity at 10 µM worked out at 9.58%.

With `Cc1nccn1-c1ccc(CNC(=O)c2ccc([S+](C)[O-])cc2)cn1` (stereo unspecified), the cytotoxicity at 10 µM was -18.1%. As for `CS(=O)(=O)NCC1CCCCN1C(=O)c1ccsc1` (stereo unspecified), the cytotoxicity at 10 µM came to 0.555%. As for `Cn1ncc2ccc(C3CCCN(C(=O)Cc4cccs4)C3)nc21` (stereo unspecified), the cytotoxicity at 10 µM amounted to 10%. Take `Cc1ccc(C(=O)NS(C)(=O)=O)cc1-n1cccc1`: the cytotoxicity at 10 µM is -3.47%.

On to `Cc1cnc(N2CCC3(CC2)CC(N(C)Cc2ccncc2)C3)nc1`, for which the cytotoxicity at 10 µM was 8.73%.

Regarding `CCN1CC2(CC1=O)CN(C(=O)COC)CCN(S(C)(=O)=O)C2` (stereo unspecified), the cytotoxicity at 10 µM was 0.165%. With `O=C1CN(C(=O)C2CN(c3ccc(F)cc3)CCO2)CCN1` (stereo unspecified), the cytotoxicity at 10 µM stood at 3.04%. Take `CC1CN(CC(=O)Nc2nncs2)CCN1c1nccs1` (stereo unspecified): the cytotoxicity at 10 µM is -15.7%. For the molecule `N#Cc1ccc(OCCCN2CCOC(Cn3cncn3)C2)cc1` (stereo unspecified), the cytotoxicity at 10 µM was -0.0581%. For the molecule `CCc1noc(CN(C)Cc2ccc(N3CCCCC3)cc2)n1`, the cytotoxicity at 10 µM was -5.88%. On to `CC(c1cccnc1)N(C)Cc1ccccn1` (stereo unspecified), for which the cytotoxicity at 10 µM came to 0.423%. Then `COc1ccccc1CC1CCCN(C(=O)c2cc[nH]n2)C1` (stereo unspecified), with 6.11%; and `O=C(c1cncc(N2CCC(O)(CO)CC2)n1)N1CCCC1`, with -7.71%. Consider `CN1C(=O)CCC12CCC(NC(=O)NCc1cccnc1)CC2` (stereo unspecified), for which the cytotoxicity at 10 µM was -99.8%.

`CCn1ncc(CN2CCCC(n3c(=O)oc4ccccc43)C2)c1C` (stereo unspecified): the cytotoxicity at 10 µM stood at 1.83%. For the molecule `O=C(c1cocn1)N1CCC2(CC1)COC(COCc1ccccn1)C2` (stereo unspecified), the cytotoxicity at 10 µM is -116%. For `COCCNC(=O)[C@@]12CCO[C@@H]1CCN(Cc1ccc(OC)cc1)C2`, the cytotoxicity at 10 µM is -77.8%.

Regarding `O=C(c1nc(=O)[nH][nH]1)N1CCCC(c2cc(C(F)(F)F)[nH]n2)C1` (stereo unspecified), the cytotoxicity at 10 µM was -12.3%. Turning to `O=C1COC2(CCN(Cc3ccco3)CC2)CN1`, the cytotoxicity at 10 µM is -1.49%. Then `COc1ccc(CN2C[C@@H]3COC[C@]3(COc3cccnc3)C2)cc1`, with -18.4%; and `CCOC(=O)c1coc(N2CCC(N3CCC(O)CC3)CC2)n1`, with 6.41%; and `C[C@@H]1CN(Cc2ccsc2)C[C@]12CCN(Cc1cccnc1)C2=O`, with 7.62%.

For `COc1cc(C)nc(N2CCN(Cc3nccn3C)CC2)n1`, the cytotoxicity at 10 µM was -1.8%. Take `Clc1snnc1CN1CCN(c2nccs2)CC1`: the cytotoxicity at 10 µM is -43.9%. In the case of `O=C(O)[C@@H]1CN(Cc2ccc(-c3cc[nH]n3)s2)C[C@H]1C1CC1`, the cytotoxicity at 10 µM is 5.13%. With `COc1cccc(CNC(=O)c2ccccc2-n2cnc(CN)c2)c1`, the cytotoxicity at 10 µM is -17%. As for `CN1CCC(N2C[C@H](O)C[C@H]2c2nc(Cc3ccccc3)no2)CC1`, the cytotoxicity at 10 µM was found to be 10.7%. Then `CS(=O)(=O)N1CCCC12CCCN(C(=O)c1ccc3[nH]ccc3c1)C2` (stereo unspecified), with -140%; and `Cc1cc(CN(Cc2cccs2)CC2CCCO2)no1` (stereo unspecified), with 2.86%; and `O=C(c1ccc[nH]1)N1CCc2c(cccc2S(=O)(=O)N2CCOCC2)C1`, with -15%. For the molecule `O=C(c1ccc(C(F)(F)F)cc1)N1C[C@@H](CN2CCCCC2)[C@@H](CO)C1`, the cytotoxicity at 10 µM was found to be 0.313%. With `O=C(c1cc(-n2cnnn2)ccc1Cl)N1CCC2(CC1)OCCO2`, the cytotoxicity at 10 µM was -1.66%.

In the case of `COCCNC(=O)C(C)n1cc(Br)cn1` (stereo unspecified), the cytotoxicity at 10 µM is -15%. In the case of `Cc1nc(C)n(CC2CCCN(CCOc3cccc(F)c3)C2)n1` (stereo unspecified), the cytotoxicity at 10 µM is -3.18%. As to `O=S(=O)(C1CC1)N1CCc2ncc(Cn3cccn3)n2CC1`, the cytotoxicity at 10 µM was 9.58%. As for `CC(=O)NC1CCN(c2c(C#N)cnc3c(C)cc(F)cc23)CC1`, the cytotoxicity at 10 µM was determined as 7.72%. In the case of `CNc1nc2cn(Cc3ccc(Cl)cc3)c(=O)c-2c[nH]1`, the cytotoxicity at 10 µM was found to be 8.93%. As to `OCC(O)CSCc1cn(-c2ccc(F)c(Cl)c2)nn1` (stereo unspecified), the cytotoxicity at 10 µM was found to be 9.51%. Take `Cn1ccnc1CN1CCO[C@H]2C(CNC(=O)c3ccco3)CC[C@@H]21` (stereo partly specified): the cytotoxicity at 10 µM is 3.62%. With `Cc1cccc(S(=O)(=O)NC(=O)c2ccc3c(c2)nnn3C)c1`, the cytotoxicity at 10 µM was -8.97%. As to `O=C1CCc2cc(-c3csc(CCN4CCCC4=O)n3)ccc2N1`, the cytotoxicity at 10 µM is -6.64%. In the case of `COc1cccc(C(=O)N2CCN(C(=O)CCCn3ccnc3)CC2)c1` it was 3.82%. As for `C/C=C(\C)CN1C[C@H](NC(=O)CN2CCCC2=O)[C@@H](c2ccc(C)o2)C1`, the cytotoxicity at 10 µM worked out at 10.8%. As to `CN(CCc1ccccc1)c1cnn(Cc2ccccn2)c(=O)c1`, the cytotoxicity at 10 µM was -7.03%.

With `COc1cc(N2CC[C@H]3O[C@@H](C(=O)NC4CCCC4)CC[C@H]32)ncn1`, the cytotoxicity at 10 µM stood at 13.2%. Regarding `O=c1[nH]c(COc2cccc(F)c2)nc2c1CCNC2`, the cytotoxicity at 10 µM stood at 10.1%. On to `Cc1nn(C)c2nc(C3CC3)c(Cl)c(C(=O)O)c12`, for which the cytotoxicity at 10 µM is 7.44%.

In the case of `Cc1cc(C)n(CCN2CCC(N(C)Cc3noc(C4CC4)n3)C2)n1` (stereo unspecified), the cytotoxicity at 10 µM is -2.92%. For the molecule `CCC(=O)N1CCC1c1cc(NC2CCCC2)nc(C)n1` (stereo unspecified), the cytotoxicity at 10 µM is -7.61%. For the molecule `CSC(C)(C)CNC(=O)Nc1cccc(-c2nccn2C)c1`, the cytotoxicity at 10 µM is -3.13%. In the case of `Cc1cccc(C2(C(=O)NCCCn3cccn3)CC2)c1` it was -7.66%; in that of `O=C(c1cnoc1)N1CCC[C@]2(C[C@@H](Oc3ccccn3)CO2)C1`, -5.96%. With `Cc1nc(CNCc2c(C)nn(C)c2N2CCOCC2)cs1`, the cytotoxicity at 10 µM was -7.44%.

As for `Cc1nc(CN2CCC(N(C)Cc3noc(C(C)C)n3)C2)oc1C` (stereo unspecified), the cytotoxicity at 10 µM is 4.63%.

Consider `O=C(COCC(=O)N(c1ccccc1)c1ccccc1)N1CCOCC1`, for which the cytotoxicity at 10 µM worked out at 1.64%.

`c1cc(CNCc2ccnc(N3CCCC3)c2)c2c(c1)OCO2`: the cytotoxicity at 10 µM came out at 3.21%. On to `COCc1nc(C2CC2)nn1-c1cc(Cl)ccc1OC`, for which the cytotoxicity at 10 µM was -10.2%.

For the molecule `COc1cccc(S(=O)(=O)NC(=O)CC2CCCO2)c1` (stereo unspecified), the cytotoxicity at 10 µM was determined as 7.53%. Then `CC(C)(C)C(O)CN1CCN(C(=O)c2cccc3ncccc23)CC1` (stereo unspecified), with 4.67%; and `CN(CCO)Cc1nnc(C2CCN(C(=O)CN3CCCC3)CC2)n1C`, with 2.1%; and `CC(=O)c1cnc(NCCN2CCCC(c3ccccc3)C2)nc1C` (stereo unspecified), with -3.44%.

Take `CCN1CCn2c(C)cnc2C12CCN(C(=O)C(C)C)CC2`: the cytotoxicity at 10 µM amounted to 3.06%. Turning to `O=C1CC[C@@H]2[C@@H](CCN2Cc2ccccn2)N1CC1CC1`, the cytotoxicity at 10 µM is 4.76%. For `CNc1nc2c(s1)C(c1ccccc1F)CC(=O)N2` (stereo unspecified), the cytotoxicity at 10 µM is 4.43%.

Consider `CC(C)Oc1cccc(C(=O)C2CCCN(S(=O)(=O)C(C)C)C2)c1` (stereo unspecified), for which the cytotoxicity at 10 µM came out at 5.47%. In the case of `CCCN(c1ccccc1C(=O)O)S(=O)(=O)c1cccc2cccnc12` it was -3.89%; in that of `Cc1cc(-c2cnc(NC3CC3)nc2-c2ccc(C)o2)on1`, 2.26%; in that of `CCN(CC1CCOC1)C(=O)Nc1ccc(-n2cncn2)nc1` (stereo unspecified), -6.92%. With `Cc1c[nH]nc1C1CCN(S(=O)(=O)N(C)C)C1` (stereo unspecified), the cytotoxicity at 10 µM was -13%. For `Cc1cc(C)n(CC2CCCN2CCCc2nc3ccccc3o2)n1` (stereo unspecified), the cytotoxicity at 10 µM is -10.9%. On to `COC(=O)CC(NC(=O)c1ccccc1OC)c1cccs1` (stereo unspecified), for which the cytotoxicity at 10 µM stood at 0.35%. For `Cc1cnn(CC2CCCCN2Cc2noc(C3CC3)n2)c1` (stereo unspecified), the cytotoxicity at 10 µM was -9.32%.

With `Cc1nc(C)n(CCCNc2ncnc(C)c2C)n1`, the cytotoxicity at 10 µM is -1.74%. In the case of `CCn1cc(NC(=O)c2cccc(CN3C[C@@H](C)O[C@@H](C)C3)c2)nn1` it was 1.31%; in that of `O=S1(=O)NCC2(CCN(Cc3ccncc3)CC2)Oc2ncccc21`, 5.97%; in that of `CS(=O)(=O)N1CCN(C(=O)c2ccco2)[C@H]2CS(=O)(=O)C[C@H]21`, -6.69%. Take `Cc1cc(C)n(CC2CN(c3nnc(C)c(C)c3C#N)CCO2)n1` (stereo unspecified): the cytotoxicity at 10 µM is -18.2%. `CCOc1ccc(CN2CCC3(CC2)CNC(=O)C3)cn1`: the cytotoxicity at 10 µM turned out to be 0.987%.

For `CCN(Cc1nnsc1Cl)C(C)c1ccc(C#N)cc1` (stereo unspecified), the cytotoxicity at 10 µM was found to be 18.9%. `CN(CC(=O)N1CCC(Cc2cccc(C(N)=O)c2)C1)C1CCCC1` (stereo unspecified): the cytotoxicity at 10 µM was -7.92%.

Consider `Cc1csc2c(=O)n3c(nc12)CCN(C(=O)c1ccccn1)CC3`, for which the cytotoxicity at 10 µM is -10.2%. For the molecule `CC(=O)N(C)Cc1ccccc1NCc1c(C)cccc1C`, the cytotoxicity at 10 µM was -4.54%. With `CN(C)S(=O)(=O)N1C[C@H]2CC[C@@H](C1)N(CCC(=O)NCc1ccco1)C2`, the cytotoxicity at 10 µM is -6.74%. As for `CN1CCCC[C@@H]2[C@H]1[C@@H](c1ccccc1)CCN2C(=O)c1ccccn1`, the cytotoxicity at 10 µM was -14.7%. `Cc1ccc(CNC2CCCN(Cc3noc(C4CC4)n3)C2)s1` (stereo unspecified): the cytotoxicity at 10 µM is -6.01%.

`CCOCCN1CCN(CC2(O)CCCCC2)CC1`: the cytotoxicity at 10 µM came to 1.34%. With `CCC[C@H]1CN(S(=O)(=O)N(C)Cc2ccccc2)C[C@@H]1N`, the cytotoxicity at 10 µM was -138%. With `CN(Cc1ncc(C(C)(C)C)o1)CC1CCCN1c1cccnn1` (stereo unspecified), the cytotoxicity at 10 µM is -5.52%. As for `CCN1CCC(NC(=O)CN2CCCCC2Cn2cccn2)CC1` (stereo unspecified), the cytotoxicity at 10 µM is -2.71%. Regarding `CC[C@@H]1N(Cc2ccsc2)CCC[C@]12CCC(=O)N2C`, the cytotoxicity at 10 µM was 10%.

On to `CCc1cccc(CC)c1NC(=O)c1ccccc1N(C)S(C)(=O)=O`, for which the cytotoxicity at 10 µM was 11.4%.

On to `Cc1nsc2ncc(C(=O)N3CCCC3c3cnn(C)c3)cc12` (stereo unspecified), for which the cytotoxicity at 10 µM was -1.8%. `COc1ccc(C(=O)NCc2ccco2)nn1`: the cytotoxicity at 10 µM is -2.14%.

As to `COCc1ccc(CNc2cnn(C(C)(C)C)c(=O)c2Cl)cc1`, the cytotoxicity at 10 µM amounted to 60.9%. For `COC(=O)CN1CCCn2nc(CCC(=O)N3CCCC3)cc2C1`, the cytotoxicity at 10 µM was -204%.
